In assay [1] the test system is CHO. Briefly: Dose required to inhibit cell growth was determined against CHO cell line; Not active represents IC50 >400 uM. In kind it is functional, cell-based. The settings on record: Cricetulus griseus. The essentials:
(§1)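 Alamar Blue growth-inhibition assay. Cells ((1–5) × 10³ per well) were preincubated for 24 h, then exposed to increasing drug concentrations for 72 h at 37 °C. Alamar Blue (20%) was added and fluorescence read at ex 485 / em 590 nm. IC50 is the dose inhibiting growth by 50%. Means of ≥3 independent determinations.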

In the next assay the test system is HT-29. As to the kind of experiment: Dose required to inhibit cell growth was determined against HT-29 cell line of human adenocarcinoma. Format: functional, cell-based. In a few lines:
(§2)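 Alamar Blue growth assay. (1–5) × 10^3 cells per well preincubated 24 h, then exposed to increasing drug concentrations for 72 h at 37 °C. Medium replaced with PBS containing 20% Alamar Blue, fluorescence read at 485/590 nm. IC50 is the dose inhibiting growth by 50%.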

For a further assay, the system named is K562. As to the kind of experiment: Dose required to inhibit cell growth was determined against K562 cell line of chronic myelogenous leukemia. In kind it is functional, cell-based. Particulars: Homo sapiens. The essentials:
as §2

Assay [2] concerns MDA-MB-231. As to the kind of experiment: Dose required to inhibit cell growth was determined against MDA-MB-231 cell line of human non-hormone dependent breast carcinoma; Not active represents IC50 >400 uM. In kind it is functional, cell-based. In a few lines: as §1
Assay [3] has as its system MDA-MB-231. Briefly: Beta tubulin alkylation activity in MDA-MB-231 cells; not determined. Format: functional, Homo sapiens. The essentials:
(§3)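 MDA-MB-231 cells (~5 × 10^6), exponentially growing, exposed to 30 μM compound for 24 h at 37 °C. Lysed in Laemmli buffer, run on 10% SDS-PAGE, immunoblotted with anti-β-tubulin (TUB 2.1, 1:500) and peroxidase anti-mouse secondary, ECL detection. Normal and alkylated band densities integrated to give % alkylated β-tubulin. Representative of three experiments.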

Assay [4] can be described thus: Alkylating activity using 4-(4-nitrobenzyl)-pyridine(NBP) colorimetric assay.
For the next assay, the system named is L1210. Briefly: Dose required to inhibit cell growth was determined against L1210 cell line of murine lymphocytotic leukemia. Particulars: Mus musculus. In kind it is functional, cell-based. In a few lines:
as §2

The test system of assay [5] is MDA-MB-231. As to the kind of experiment: Beta tubulin alkylation activity in MDA-MB-231 cells. In kind it is functional, Homo sapiens. Set-up: concentration or dose not given beside the values. The essentials: as §3
The subject of assay [6] is MDA-MB-231. As to the kind of experiment: Dose required to inhibit cell growth was determined against MDA-MB-231 cell line of human non-hormone dependent breast carcinoma. In kind it is functional, cell-based. The essentials: as §2
Assay [7] has as its system LoVo. As to the kind of experiment: Dose required to inhibit cell growth was determined against LoVo cell line a human colon adenocarcinoma; NA= Not active represents IC50 >400 uM. In kind it is functional, cell-based. The essentials:
as §1

Assay [8] deals with P388. As to the kind of experiment: Dose required to inhibit cell growth was determined against P388D1 cell line of murine lymphocytotic leukemia; NA= Not active represents IC50 >400 uM. Particulars: Mus musculus. In kind it is functional, cell-based. In a few lines: as §1
For assay [9], the system named is CHO. As to the kind of experiment: Dose required to inhibit cell growth was determined against CHO cell line. The settings on record: Cricetulus griseus. Format: functional, cell-based. In a few lines: as §2
Assay [10] has as its system MDA-MB-231. Briefly: DNA damages caused in MDA-MB-231 cells after 2 hr exposure to a concentration of 400 uM. In kind it is functional. The essentials:
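Growing MDA-MB-231 cells held 2 h at 37 °C in medium with or without 400 μM compound. Cells washed in cold PBS and lysed in Tris/SDS/EDTA/deferoxamine/proteinase K buffer. DNA isolated by salting out, then 3'-end labeled by T4 DNA polymerase nucleotide exchange. Incorporated radioactivity measured by dot filtration, expressed as dCps exchanged/ng DNA. Means ± SD, ≥3 determinations.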

Assay [11] concerns LoVo. Briefly: Dose to inhibit cell growth determined against LoVo cell line of human adenocarcinoma. Format: functional, cell-based. In a few lines:
as §2

Assay [12] concerns P388. As to the kind of experiment: Dose required to inhibit cell growth was determined against P388D1 cell line of murine lymphocytotic leukemia. In kind it is functional, cell-based. Particulars: Mus musculus. In a few lines:
as §2

The nature of assay [13]: Alkylating activity by using 4-(4-nitrobenzyl)-pyridine(NBP) colorimetric assay. The essentials: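 NBP colorimetric assay. Drug at 400 nmol/mL in ethanol was mixed with 10% NBP in ethanol and 50 mM sodium acetate pH 4.3, then heated at 80 °C for 60, 90, 120 or 150 min. Samples were chilled and basified with KOH/ethanol, and A570 was read against a drug-free blank. The alkylation rate (A570/min) is the slope of a linear regression of absorbance vs time. Mean ± SD of ≥3 independent experiments.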

Each structure is given as a SMILES string. Activity calls are given as the source filed them. The rule behind the calls is not given here.

This note sets out measurements from ChEMBL document CHEMBL1134792, “Antimitotic antitumor agents: synthesis, structure-activity relationships, and biological characterization of N-aryl-N'-(2-chloroethyl)ureas as new selective alkylating agents” (J Med Chem, 2001).

By IC50 is commonly meant the concentration at which inhibition is half-maximal. For `CCNC(=O)Nc1ccc(C(C)(C)C)cc1`, the NA entry in the assay on CHO [1] and with MDA-MB-231 [2] was “inactive” each time. Moreover, the half-inhibitory concentration (IC50) with HT-29 is 83 µM; in the assay on K562, 84 µM. The results for the Activity (with MDA-MB-231 [3]; in assay [4]) were 0 and 0.07, respectively.
With `O=C(NCCCl)Nc1ccccc1`, the IC50 is greater than 100 µM with HT-29, greater than 100 µM in the assay with K562, 57 µM in the assay on L1210 and 140 µM in the assay on MDA-MB-231 [6]. Further, in the assay with MDA-MB-231 [5], the Activity stood at 0%. The NA entry in the assay on LoVo [7] and in the assay with P388 [8] was “inactive” in each case.
Take `O=C(NCCCl)Nc1ccc2c(c1)CCC2`: the IC50 worked out at 10 µM in the assay on CHO [9]; 10 µM in the assay on HT-29; 5.5 µM with K562; 5 µM in the assay on L1210; 10 µM with MDA-MB-231 [6]; 5.1 µM in the assay on LoVo [11]. This compound yielded an IC50 with P388 [12] of 7.3 µM. Moreover, the Activity in the assay with MDA-MB-231 [5] stood at 43%; in assay [13] it was 3.5 A570 min-1. Besides, in the assay with MDA-MB-231 [10], the DNA damage is on record as 2.37 10e7 exchanged dCps (ng of DNA).
